# Experimental data taken from ChEMBL document CHEMBL1150864, “Antimalarial compounds from Rhaphidophora decursiva” (J Nat Prod, 2001).
# Assays:
# [1] = Selectivity index, ratio of ED50 for human KB cells to IC50 for chloroquine-sensitive Plasmodium falciparum D6; format: functional
# Plasmodium falciparum [2] = assay: Antiplasmodial activity against chloroquine-resistant Plasmodium falciparum W2 by [3H]hypoxanthine uptake; format: functional, organism-based
# In short: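 P. falciparum W2 grown in type A+ human erythrocytes in RPMI-1640 with NaHCO3, HEPES, hypoxanthine and 10% Albumax II, 5% O2/5% CO2/90% N2, 37 °C. Samples from 4 mg/mL stock tested in triplicate at 0.5-1% parasitemia, 1% hematocrit. After 24 h, 0.5 μCi [3H]hypoxanthine added for 18 h more; IC50 by nonlinear regression, zero-drug controls as 100%.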
# [3] = Selectivity index, ratio of ED50 for human KB cells to IC50 for chloroquine-resistant Plasmodium falciparum W2; format: functional
# [4] = Cytotoxicity against human KB cells after 72 hrs; format: cell-based; conditions: read-out: ED50
# Plasmodium falciparum [5] = assay: Antiplasmodial activity against chloroquine-sensitive Plasmodium falciparum D6 by [3H]hypoxanthine uptake; format: functional, organism-based
# In short: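 P. falciparum D6 kept in type A+ human erythrocytes (RPMI-1640, NaHCO3, HEPES, hypoxanthine, 10% Albumax II) under 5% O2/5% CO2/90% N2 at 37 °C. Plated at 0.5-1% parasitemia, 1% hematocrit with serial dilutions from 4 mg/mL stock, triplicate; 24 h, then 0.5 μCi [3H]hypoxanthine for 18 h more. Scintillation counting; IC50 by nonlinear regression versus zero-drug controls.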
SMILES,Selectivity Index [1],IC50 (Plasmodium falciparum [2]),Selectivity Index [3],CC50 at 72 h [4],IC50 (Plasmodium falciparum [5]; D6),"IC50 (Plasmodium falciparum [5]; D6, 42 h)"
C/C=C/c1cc(OC)c(O[C@H](C)[C@@H](O)c2cc(OC)c(OC)c(OC)c2)c(OC)c1 (relative stereo) [POLYSYPHORIN],5,0.368 µg/mL,6,2 µg/mL,0.404 µg/mL,–
C=CCc1cc(OC)c(O[C@H](C)[C@@H](O)c2cc(OC)c(OC)c(OC)c2)c(OC)c1 [RHAPHIDECURSINOL B],1,4.68 µg/mL,2,10 µg/mL,5.37 µg/mL,–
COc1cc([C@@H]2OC[C@@H]3[C@H]2CO[C@H]3c2cc(OC)c(O)c(OC)c2)cc(OC)c1O,–,–,–,–,–,> 10 µg/mL
COc1cc([C@H]2O[C@@H](c3cc(OC)c(OC)c(OC)c3)[C@H](C)[C@H]2C)cc(OC)c1OC [EPIGRANDISIN],<2,3.34 µg/mL,4,16 µg/mL,> 10 µg/mL,–
C=C[C@H]1CN2CC[C@H]1C[C@H]2[C@H](O)c1ccnc2ccc(OC)cc12 [QUININE],>2000,0.041 µg/mL,>490,> 20 µg/mL,0.009 µg/mL,–
COc1cc(O)cc2c1C(=O)OOC(C)CCCCC/C=C/2 (stereo unspecified) [RHAPHIDECURPEROXIN],0.7,0.42 µg/mL,1,4 µg/mL,0.54 µg/mL,–
CCCCCC1(O)OC(=O)C(C)=C1C (stereo unspecified),–,–,–,–,–,> 10 µg/mL
COc1cc([C@H]2OC[C@H]3[C@@H]2CO[C@@H]3c2cc(OC)c(O)c(OC)c2)ccc1O,–,–,–,–,–,> 10 µg/mL
COc1cc([C@H]2OC[C@@H]3C(=O)OC[C@@H]32)cc(OC)c1O,–,–,–,–,–,> 10 µg/mL
CCCCNC(=O)c1ccccc1,–,–,–,–,–,> 10 µg/mL
COc1cc([C@@H]2OC[C@H]3[C@@H]2CO[C@H]3c2ccc(O)c(OC)c2)ccc1O [(-)-PINORESINOL],–,–,–,–,–,> 10 µg/mL
COc1cc([C@@H]2O[C@@H](c3cc(OC)c(OC)c(OC)c3)[C@H](C)[C@H]2C)cc(OC)c1OC [GRANDISIN],7,1.48 µg/mL,8,14 µg/mL,1.51 µg/mL,–
CC(=O)/C=C/[C@@]1(O)C(C)=CC(=O)CC1(C)C,–,–,–,–,–,> 10 µg/mL
C[C@@H]1CC[C@H]2[C@@H](C)C(=O)O[C@@H]3O[C@@]4(C)CC[C@@H]1[C@]32OO4 [ARTEMISININ],>10000,0.002 µg/mL,>10000,> 20 µg/mL,–,–
